Data set [1] addresses T1, Sigma non-opioid intracellular receptor 1 (Homo sapiens, UniProt Q99720). Put plainly: Displacement of [3H]-(+)-pentazocine from sigma 1 receptor (unknown origin) at 25 nM by scintillation counting analysis. Conditions: filed as agonist. The method in brief:
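Single-concentration screen at 25 nM test compound against [3H](+)pentazocine (15 nM) at S1R; scintillation counting; result given as % inhibition of control specific binding, i.e. 100 minus measured/control specific binding ×100.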

The test system of data set [2] is LoVo. Put plainly: Cytotoxicity against human LoVo cells assessed as reduction in cell survival rate at 100 uM incubated for 48 to 72 hrs by MTT assay. The data set is classed as toxicity, cell-based. The conditions noted are these: time 48-72 hrs. The method in brief:
(§1)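 Cancer lines grown in Ham's F-12K or DMEM with 10% FBS, used in exponential growth; seeded 2500 cells/well, exposed to 0.1–100 μM for 24, 48 and 72 h continuous. Viability by CellTiter 96 AQueous One (tetrazolium) absorbance at 490 nm; three independent experiments in quadruplicate, % survival vs untreated.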

The target of data set [3] is Glutamate [NMDA] receptor (Homo sapiens) (UniProt Q05586+Q12879+Q13224+O15399+O60391+Q14957+Q8TCU5). The data set can be described thus: Displacement of [3H]CGP39653 from human NMDAR at 25 nM by scintillation counting analysis. The data set is classed as protein-complex assay. The procedure, abridged: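 NMDA receptor binding with [3H]CGP39653 (5 nM) as radioligand, test compound at 25 nM; displacement read by scintillation counting and reported as % inhibition of control specific binding.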

Data set [4] in a line: Lipophilicity, logP of the compound. The format is physicochemical. The conditions noted are these: octanol/water.
For data set [5], the system named is PANC-1. Put plainly: Cytotoxicity against human PANC-1 cells assessed as reduction in cell survival rate at <=10 uM incubated for 24 to 72 hrs by MTT assay. The format is toxicity, cell-based. Conditions: panc-1, 10 µM, time 24-72 hrs. The method in brief: as §1
Data set [6] can be described thus: Toxicity in Zebrafish embryos assessed as morphological abnormality by observing short and up-curved tail at 10 uM incubated for 5 days by Teratogenic test. Further details: species or system Danio rerio. The conditions noted are these: in vivo, 120 h, time 5 day. The method in brief: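 Tg(GFAP:GFP) zebrafish embryos, 8 per group, exposed from 1 h post-fertilization to increasing compound concentrations at 28 °C for about 5 days without medium change; mortality, developmental defects and morphology score assessed at 5 dpf.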

For data set [7], the system named is SH-SY5Y. The data set can be described thus: Neuroprotective activity in human SH-SY5Y cells assessed as prevention of oligomycin induced cell damage by measuring cell viability at 0.1 to 5 uM incubated for 24 hrs in presence of oligomycin by MTT assay. The format is functional, cell-based. The conditions noted are these: dose 0.1-5 µM. The method in brief:
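SH-SY5Y cells (~7000/well) co-incubated 24 h at 37 °C in 2% FBS medium with toxic stimulus (NMDA 250 μM or oligomycin 2.5 μM) plus compound at 0.1–5 μM. Viability by MTT, expressed as % of control.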

The nature of data set [8]: Thermodynamic solubility of the compound in KH2PO4/Na2HPO4 buffer at pH 7.4 incubated for 24 hrs. Conditions: read-out: Therm_solubility. The format is physicochemical. The method in brief: (§2)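 10 mM DMSO stock diluted 1:100 into buffer (HCl/KCl pH 1.2; KH2PO4/NaOH pH 6.8; KH2PO4/Na2HPO4 pH 7.4), 1% v/v DMSO final; shaken 24 h at 1200 rpm, filtered through 0.45 μm polycarbonate membrane, filtrate diluted 1:1 with MeOH and analysed.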

A short description of data set [9]: Toxicity in Zebrafish embryos assessed as morphological abnormality at 0.1 to 50 uM incubated for 5 days by Teratogenic test. Further details: species or system Danio rerio, Embryo. Conditions: in vivo, 120 h, dose 0.1-50 µM, time 5 day. The procedure, abridged: (§3)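 Tg(GFAP:GFP) zebrafish embryos from 2 female × 1 male matings, 8 embryos per control or concentration, exposed from 1 h post-fertilization and kept at 28 °C for about 5 days without medium change. At 5 dpf (120 h) mortality and developmental abnormalities (tail shape, heart, pigmentation) were scored, with morphology given a severity score.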

Data set [10] in a line: Thermodynamic solubility of the compound in KH2PO4/NaOH buffer at pH 6.8 incubated for 24 hrs. The format is physicochemical. Conditions: read-out: Therm_solubility. The method in brief:
as §2

Data set [11] in a line: Toxicity in Zebrafish embryos assessed as death at 10 uM incubated for 5 days by Teratogenic test. Details: species or system Danio rerio, Embryo. Conditions: in vivo, time 5 day, read-out: Activity. The procedure, abridged: as §3
Data set [12] in a line: Toxicity in Zebrafish embryos assessed as increase in embryo vitality structure damage at 10 to 50 uM incubated for 5 days by Teratogenic test. The conditions noted are these: in vivo, 120 h, dose 10-50 µM, time 5 day. Further details: species or system Danio rerio. The procedure, abridged:
as §3

Data set [13] relates to LoVo. The data set can be described thus: Cytotoxicity against human LoVo cells assessed as reduction in cell survival rate at <=10 uM incubated for 24 to 72 hrs by MTT assay. The format is toxicity, cell-based. The conditions noted are these: time 24-72 hrs. The method in brief:
as §1

For data set [14], the system named is PC-12. Put plainly: Neuroprotective activity in rat PC12 cells assessed as induction of NGF-mediated neurite outgrowth at 0.1 to 5 uM by neurite outgrowth assay. The format is functional, cell-based. The conditions noted are these: dose 0.1-5 µM. The procedure, abridged: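 PC12 cells stimulated with NGF (2.5 nM) and treated with compound up to 5 μM, alone or after pre-treatment with S1R antagonist NE-100 (3 μM); read-out is percentage of cells bearing neurite sprouts; mean ± SEM of three independent experiments.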

Data set [15] addresses T1, Sigma non-opioid intracellular receptor 1. The data set can be described thus: Displacement of [3H]-(+)-pentazocine from sigma 1 receptor (unknown origin) assessed as inhibition constant by scintillation counting analysis. The method in brief:
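Radioligand displacement at S1R with [3H](+)pentazocine (15 nM) and at S2R with [3H]DTG (25 nM); S2R assay includes 1 μM cold (+)pentazocine to mask S1R sites. Bound radioactivity counted by scintillation. IC50 and Hill slope from non-linear Hill fit of competition curves; Ki by Cheng–Prusoff using radioligand concentration and KD from Scatchard plot.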

Data set [16] relates to SH-SY5Y. The data set can be described thus: Cytotoxicity against human SH-SY5Y cells assessed as cell death at 0.1 to 50 uM incubated for 72 hrs by MTT assay. The data set is classed as toxicity, cell-based. Conditions: dose 0.1-50 µM. The procedure, abridged:
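SH-SY5Y cells kept in DMEM/10% FBS, 2 mM glutamine, 37 °C, 5% CO2; ~7000 cells/well, after 1 day given compound (six concentrations, 0.1–100 μM; DMSO stocks 10 mM) in 2% FBS medium for 72 h. MTT (0.5% w/v, 2 h), formazan dissolved in DMSO, absorbance read; triplicates, % of untreated control.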

Data set [17] concerns PANC-1. Put plainly: Cytotoxicity against human PANC-1 cells assessed as reduction in cell survival rate at 100 uM incubated for 48 to 72 hrs by MTT assay. The data set is classed as toxicity, cell-based. Conditions: panc-1, 100 µM, time 48-72 hrs. The method in brief:
as §1

The nature of data set [18]: Selectivity index, ratio of Ki for displacement of [3H]DTG from sigma 2 receptor (unknown origin) to Ki for displacement of [3H]-(+)-pentazocine from sigma 1 receptor (unknown origin).
Data set [19] deals with SH-SY5Y. Put plainly: Neuroprotective activity in human SH-SY5Y cells assessed as prevention of rotenone induced cell damage by measuring cell viability at 1 uM preincubated with PB212 for 1hrs followed by compound addition in presence of rotenone and measured after 24 hrs by MTT assay. The format is functional, cell-based. The procedure, abridged: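 SH-SY5Y cells pre-incubated 1 h with S1R antagonist PB212 (5 μM), then treated with compound (1 or 5 μM) plus PB212 (5 μM) and either rotenone 25 μM or NMDA 250 μM for 24 h; viability by MTT; two-way ANOVA with Bonferroni post hoc test.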

Data set [20] in a line: Thermodynamic solubility of the compound in HC1/KCl buffer at pH 1.2 incubated for 24 hrs. The conditions noted are these: HCl/KCl buffer, read-out: Therm_solubility. The format is physicochemical. The procedure, abridged:
as §2

The nature of data set [21]: Toxicity in Zebrafish embryos assessed as decrease in embryo vitality rate at 10 to 50 uM incubated for 5 days by Teratogenic test. The conditions noted are these: in vivo, 120 h, dose 10-50 µM, time 5 day. Details: species or system Danio rerio. The method in brief: as §3

Converted amounts (≈) assume the structure as drawn. The source made the active and inactive calls. No cut-off for these calls is given here. Bounds are passed on as bounds.

T1 sequence (Q99720 whole entry): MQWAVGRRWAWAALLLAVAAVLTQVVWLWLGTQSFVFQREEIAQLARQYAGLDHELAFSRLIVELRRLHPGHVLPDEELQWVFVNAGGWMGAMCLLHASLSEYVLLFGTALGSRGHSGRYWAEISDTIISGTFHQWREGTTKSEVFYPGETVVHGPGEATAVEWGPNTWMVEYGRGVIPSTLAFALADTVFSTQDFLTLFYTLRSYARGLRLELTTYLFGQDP

On to `c1ccc(CC2CCN(CCCOc3ccccc3)CC2)cc1`, for which the Activity in data set [1] is more than 95%; in [2], 40%; in data set [3] it was less than 11.9%; in [5], “Non-Toxic”; in [6], “Toxic”; in [9] it was “Toxic”. In addition, the Activity entry in data set [12] was “Toxic”; in [13] it was “Non-Toxic”; in data set [14], “Dose-Dependent Effect”; in data set [16], “Non-Toxic”; in [17] it was 20%; in data set [21], “Toxic”. In data set [4], this compound yielded a logP of 4.38. For the same compound, the result in data set [7] and in data set [19] was inactive. The solubility thermodynamic at 24 h in [8], in data set [10] and in data set [20] was 2800 µg/mL (≈ 9.05 mM) in each case. Besides, the mortality at 120 h, 10 µM in [11] turned out to be 100%. The Ki in data set [15] was 1.1 nM. Also, the Ratio Ki in data set [18] is 80.
With `c1ccc(CC2CCN(CCOc3ccccc3)CC2)cc1`, the Activity in [1] is more than 95%; in data set [2], 40%; in data set [3], less than 11.9%; in [5] it was “Non-Toxic”; in data set [6], 75%; in data set [9], “Toxic”. Besides, the Activity result in data set [12] is “Toxic”; in [13] it was “Non-Toxic”; in [14] it was “Dose-Dependent Effect”; in data set [16], “Non-Toxic”; in [17], 20%; in data set [21], “Toxic”. The compound also displayed a logP in [4] of 4. For the same compound, the outcome in data set [7] and in data set [19] was inactive. For the same compound, the solubility thermodynamic at 24 h in data set [8], in [10] and in [20] was 7800 µg/mL (≈ 26.4 mM) in each case. In addition, in data set [11], the mortality at 120 h, 10 µM worked out at 50%. For the same compound, in [15], the Ki is 0.93 nM. Also, the Ratio Ki in data set [18] was determined as 77.

The values are drawn from ChEMBL document CHEMBL5331102, “Novel S1R agonists counteracting NMDA excitotoxicity and oxidative stress: A step forward in the discovery of neuroprotective agents” (Eur J Med Chem, 2023).
